The record followed here is ChEMBL document CHEMBL3779827, “A new series of 2-phenol-4-aryl-6-chlorophenyl pyridine derivatives as dual topoisomerase I/II inhibitors: Synthesis, biological evaluation and 3D-QSAR study” (Eur J Med Chem, 2016).

A word on the pIC50: it is the IC50 on a negative log10 scale, so that one unit is a factor of ten.

Molecules are shown by their SMILES. pIC50: −log10 of the molar value. Where a name gives a salt, the structure may show the parent alone.

A short description of test [1]: Cytotoxicity against human HCT15 cells after 48 hrs by CCK8 assay. To be noted: HCT-15, 48 h. In kind it is functional, cell-based. A digest of the protocol:
(§1)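 IC50 values are reported in micromolar. Adriamycin, etoposide and camptothecin served as positive controls.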
A general note: Formazan colour is commonly taken as a measure of viable cells.

Another test concerns HeLa. In words: Cytotoxicity against human HeLa cells after 48 hrs by CCK8 assay. The format is functional, cell-based. A digest of the protocol:
as §1

The nature of test [2]: Cytotoxicity against human DU145 cells after 48 hrs by CCK8 assay. The settings on record: DU-145, 48 h.

`CC[C@@]1(O)C(=O)OCc2c1cc1n(c2=O)Cc2cc3ccccc3nc2-1` [CAMPTOTHECIN]: the values for the pIC50 (in test [1]; with HeLa; in test [2]) were 5.55, 6.74 and 7.70, respectively.
As to `COc1cccc2c1C(=O)c1c(O)c3c(c(O)c1C2=O)C[C@@](O)(C(=O)CO)C[C@@H]3O[C@H]1C[C@H](N)[C@H](O)[C@H](C)O1` [DOXORUBICIN HYDROCHLORIDE], the pIC50 in test [1] was 5.91.
As for `COc1cc([C@@H]2c3cc4c(cc3[C@@H](O[C@@H]3O[C@@H]5CO[C@@H](C)O[C@H]5[C@H](O)[C@H]3O)[C@H]3COC(=O)[C@H]23)OCO4)cc(OC)c1O` [ETOPOSIDE], the pIC50 in test [1] is 4.72; in test [2], 5.68.
